The test system of data set [1] is Rattus norvegicus. Put plainly: Antiinflammatory activity against carrageenan-induced paw edema in orally dosed Wistar rat after 1 hr relative to control. Type of data set: functional. The essentials:
(§1)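 Wistar rats of either sex, 100–120 g, fasted 24 h with water available. Compounds were suspended in 1% aqueous CMC and given orally 1 h before 0.1 mL of freshly prepared 1.0% w/v carrageenan was injected subplantar into the right hind paw. Paw volume was measured before and after carrageenan. Change in paw volume is mean ± SD versus vehicle control, by one-way ANOVA with Dunnett's test.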
For orientation: In the carrageenan paw model, swelling and tenderness develop within hours.

Another data set relates to Mus musculus. The experiment in a line: Analgesic activity against acetic acid-induced writhing in Swiss Albino mouse at 10 mg/kg, po after 25 mins relative to control. It counts as functional. The procedure, abridged:
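Mice given compounds orally at 10 mg/kg, suspended in 1% aqueous sodium carboxymethyl cellulose. Vehicle-only controls were run. Acetic acid was used to induce writhing. Writhes were counted over 25 min after treatment and reported as mean ± SEM. Percent inhibition was calculated versus the vehicle control.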

Data set [2] relates to Rattus norvegicus. Put plainly: Gastric-ulcerogenic effect in Wistar rat at 10 mg/kg, po. It counts as ADME, organism-based. Also on record: dose 10 mg/kg, route oral. The note with it: in vivo. The procedure, abridged:
(§2)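 Wistar rats of either sex (100–120 g), kept at 25 °C and 50% relative humidity on a 12 h light/dark cycle, fasted 24 h with water ad libitum. Compounds were suspended in 1% aqueous CMC and given orally; controls received vehicle. Ulceration was induced in a stress model with added cold stress. Gastric mucosa was scored, with severity index = treated mean score minus control mean. Ratio of ulcerated animals recorded. Mean ± SEM; one-way ANOVA with Dunnett's test. Tissue examined after H&E staining.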

The test system of data set [3] is Rattus norvegicus. The experiment in a line: Gastric-ulcerogenic effect in Wistar rat at 30 mg/kg, po. It counts as ADME, organism-based. Also on record: dose 30 mg/kg, route oral. The note with it: in vivo. The essentials: as §2
Data set [4] has as its system Rattus norvegicus. The experiment in a line: Gastric-ulcerogenic effect in Wistar rat at 50 mg/kg, po. To be noted: in vivo. Also on record: dose 50 mg/kg, route oral. Type of data set: ADME, organism-based. The procedure, abridged: as §2
Data set [5] has as its system Rattus norvegicus. Put plainly: Induction of gastric ulcer in orally dosed Wistar rat assessed as stomach mucosal damage. The note with it: in vivo, po. Type of data set: organism-based. The procedure, abridged: as §2
Data set [6] relates to Rattus norvegicus. Put plainly: Antiinflammatory activity against carrageenan-induced paw edema in orally dosed Wistar rat after 2 hrs relative to control. It counts as functional. The procedure, abridged: as §1
The subject of data set [7] is Rattus norvegicus. The experiment in a line: Antiinflammatory activity against carrageenan-induced paw edema in orally dosed Wistar rat after 3 hrs relative to control. It counts as functional. The essentials: as §1

The term Inhibition denotes the drop in the measured response relative to a control, in per cent. A word on the inhibition in vivo: it is the change of the read-out against control, counted positive when it falls. A lower inhibition in vivo goes with a response near the control.

`O=C(Cc1ccccc1Nc1c(Cl)cccc1Cl)N/N=C/c1ccc(Br)cc1`: the values for the Inhibition with Rattus norvegicus [1], with Rattus norvegicus [6] and in the data set with Rattus norvegicus [7] were 30.53%, 51.72% and 80.07%, respectively. The same compound returned an inhibition in vivo at 10 mg/kg in the data set on Mus musculus of 68.7%. Further, the Activity result with Rattus norvegicus [2], in the data set with Rattus norvegicus [3], in the data set with Rattus norvegicus [4] and in the data set with Rattus norvegicus [5] was “Non-toxic” in each case.

Turning to `CN(C)c1ccc(/C=N/NC(=O)Cc2ccccc2Nc2c(Cl)cccc2Cl)cc1`, the Inhibition in the data set with Rattus norvegicus [1] is listed as 28.2%; in the data set on Rattus norvegicus [6], 48.75%; in the data set with Rattus norvegicus [7], 69.39%.

On to `O=C(Cc1ccccc1Nc1c(Cl)cccc1Cl)N/N=C/c1ccccc1O`, for which the values for the Inhibition in the data set on Rattus norvegicus [1], in the data set with Rattus norvegicus [6] and in the data set on Rattus norvegicus [7] were 31.38%, 46.96% and 72.88%, respectively. The compound further showed an inhibition in vivo at 10 mg/kg in the data set with Mus musculus of 60.5%. Also, the Activity entry in the data set with Rattus norvegicus [2], in the data set on Rattus norvegicus [3], in the data set with Rattus norvegicus [4] and in the data set on Rattus norvegicus [5] was “Non-toxic” in each case.

For `O=C(CSc1nnc(Cc2ccccc2Nc2c(Cl)cccc2Cl)o1)c1cccc(O)c1`, the Inhibition is given as 17.94% in the data set with Rattus norvegicus [1], 44.53% in the data set on Rattus norvegicus [6] and 69.89% with Rattus norvegicus [7].

For `O=C(CSc1nnc(Cc2ccccc2Nc2c(Cl)cccc2Cl)o1)c1ccc(Cl)c(Cl)c1`, the values for the Inhibition in the data set on Rattus norvegicus [1], in the data set with Rattus norvegicus [6] and in the data set with Rattus norvegicus [7] were 30.46%, 52.26% and 60.39%, respectively.

Regarding `O=C(Cc1ccccc1Nc1c(Cl)cccc1Cl)N/N=C/c1ccccc1Cl`, the figures for the Inhibition in the data set on Rattus norvegicus [1], in the data set on Rattus norvegicus [6] and in the data set with Rattus norvegicus [7] were 13.54%, 40.2% and 60.99%, respectively.

As for `O=C(Cc1ccccc1Nc1c(Cl)cccc1Cl)N/N=C/c1cccc([N+](=O)[O-])c1`, the Inhibition in the data set with Rattus norvegicus [1] is on record as 20.87%; with Rattus norvegicus [6], 47.02%; in the data set on Rattus norvegicus [7], 69.79%.

Regarding `Cc1ccc(/C=N/NC(=O)Cc2ccccc2Nc2c(Cl)cccc2Cl)cc1`, the Inhibition in the data set on Rattus norvegicus [1] was 20.99%; in the data set with Rattus norvegicus [6], 43.09%; in the data set with Rattus norvegicus [7] it was 68.62%.

For `O=C(Cc1ccccc1Nc1c(Cl)cccc1Cl)N/N=C/c1ccc(F)cc1`, the Inhibition in the data set on Rattus norvegicus [1] was 16.64%; with Rattus norvegicus [6], 41.35%; with Rattus norvegicus [7] it was 60.34%.

As for `O=C(CSc1nnc(Cc2ccccc2Nc2c(Cl)cccc2Cl)o1)c1ccc(Br)cc1`, the Inhibition with Rattus norvegicus [1] is reported as 26.02%; in the data set with Rattus norvegicus [6], 45.16%; in the data set with Rattus norvegicus [7], 71.05%. The compound also registered an inhibition in vivo at 10 mg/kg with Mus musculus of 55%.

Turning to `O=C([O-])Cc1ccccc1Nc1c(Cl)cccc1Cl.[Na+]` [DICLOFENAC SODIUM], the Inhibition in the data set with Rattus norvegicus [1] is recorded as 28.69%; in the data set with Rattus norvegicus [6], 48.99%; in the data set on Rattus norvegicus [7], 71.3%. This compound also yielded an inhibition in vivo at 10 mg/kg with Mus musculus of 64.7%. The figures for the UI with Rattus norvegicus [2] and in the data set with Rattus norvegicus [3] were 1.8 and 2.1, respectively.

Regarding `COc1ccc(/C=N/NC(=O)Cc2ccccc2Nc2c(Cl)cccc2Cl)cc1`, the Inhibition with Rattus norvegicus [1] amounted to 27.21%; with Rattus norvegicus [6] it was 51.88%; with Rattus norvegicus [7], 73.36%. In the data set on Mus musculus, this compound yielded an inhibition in vivo at 10 mg/kg of 53.9%. The Activity entry in the data set with Rattus norvegicus [2], with Rattus norvegicus [3], in the data set on Rattus norvegicus [4] and in the data set on Rattus norvegicus [5] was “Non-toxic” each time.

For the compound `O=C(CSc1nnc(Cc2ccccc2Nc2c(Cl)cccc2Cl)o1)c1cccc([N+](=O)[O-])c1`, the results for the Inhibition in the data set on Rattus norvegicus [1], in the data set on Rattus norvegicus [6] and in the data set on Rattus norvegicus [7] were 28.34%, 49.47% and 60.39%, respectively.

On to `O=C(CSc1nnc(Cc2ccccc2Nc2c(Cl)cccc2Cl)o1)c1ccc(O)cc1`, for which the Inhibition in the data set with Rattus norvegicus [1] turned out to be 31.55%; with Rattus norvegicus [6], 48.91%; with Rattus norvegicus [7], 71.99%. The compound also yielded an inhibition in vivo at 10 mg/kg in the data set with Mus musculus of 68.2%.

As to `O=C(CSc1nnc(Cc2ccccc2Nc2c(Cl)cccc2Cl)o1)c1ccc([N+](=O)[O-])cc1`, the Inhibition is reported as 20.99% in the data set on Rattus norvegicus [1], 45.64% with Rattus norvegicus [6] and 67.19% in the data set with Rattus norvegicus [7].

`O=C(Cc1ccccc1Nc1c(Cl)cccc1Cl)N/N=C/c1ccc(O)cc1`: the Inhibition in the data set on Rattus norvegicus [1] is 16.28%; in the data set with Rattus norvegicus [6] it was 38.14%; with Rattus norvegicus [7], 70.94%.

As to `COc1cc(/C=N/NC(=O)Cc2ccccc2Nc2c(Cl)cccc2Cl)cc(OC)c1OC`, the Inhibition with Rattus norvegicus [1] is given as 29.11%; in the data set with Rattus norvegicus [6], 50.97%; in the data set with Rattus norvegicus [7], 71.93%.

`COc1ccc(C(=O)CSc2nnc(Cc3ccccc3Nc3c(Cl)cccc3Cl)o2)cc1OC`: the Inhibition with Rattus norvegicus [1] was 23.43%; with Rattus norvegicus [6], 48.63%; in the data set on Rattus norvegicus [7], 72.63%. In addition, testing at 10 mg/kg with Mus musculus gave an inhibition in vivo of 51.4%. In addition, the Activity result in the data set with Rattus norvegicus [2], in the data set with Rattus norvegicus [3], in the data set with Rattus norvegicus [4] and in the data set with Rattus norvegicus [5] was “Non-toxic” throughout.

`O=C(Cc1ccccc1Nc1c(Cl)cccc1Cl)N/N=C/C=C/c1ccccc1`: the Inhibition turned out to be 32.28% in the data set with Rattus norvegicus [1], 48.81% with Rattus norvegicus [6] and 72.76% in the data set with Rattus norvegicus [7]. In addition, in the data set with Mus musculus, the inhibition in vivo at 10 mg/kg was 45.3%.

`COc1cccc(C(=O)CSc2nnc(Cc3ccccc3Nc3c(Cl)cccc3Cl)o2)c1`: the Inhibition in the data set on Rattus norvegicus [1] is recorded as 23.8%; with Rattus norvegicus [6], 52.09%; with Rattus norvegicus [7], 74.23%. The same compound showed an inhibition in vivo at 10 mg/kg with Mus musculus of 66.9%. The Activity result in the data set on Rattus norvegicus [2], in the data set on Rattus norvegicus [3], in the data set on Rattus norvegicus [4] and in the data set on Rattus norvegicus [5] was “Non-toxic” each time.

The values above are taken from ChEMBL document CHEMBL1143990, “Design, synthesis and evaluation of antiinflammatory, analgesic and ulcerogenicity studies of novel S-substituted phenacyl-1,3,4-oxadiazole-2-thiol and Schiff bases of diclofenac acid as nonulcerogenic derivatives” (Bioorg Med Chem, 2008).
